According to ChEMBL document CHEMBL1135626, “Imidazole inhibitors of cytokine release: probing substituents in the 2 position” (J Med Chem, 2002):

Experiments:
[1] = biological target: Mitogen-activated protein kinase 14 (Homo sapiens, UniProt Q16539); experiment: Inhibition of Mitogen-activated protein kinase p38 (P38 MAPK)
[2] = Inhibition of the release of tumor necrosis factor alpha from peripheral blood mononuclear cells; assay type: functional; details: Homo sapiens
Outline: (§1)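 PBMC isolated from healthy donor blood by density gradient centrifugation, ~10⁶ cells/mL, preincubated 15 min (37 °C, 5% CO2) with compounds in DMSO (1% final), then LPS 1µg/mL (E. coli 026:B6) for 4 h. Supernatant IL-1β and TNF-α by ELISA after ice stop and centrifugation. IC50 from semilog plot of % reduction vs control, 10^-4–10^-8 M; at least duplicate.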

[3] = Inhibition of the release of interleukin-1-beta from peripheral blood mononuclear cells; assay type: functional; details: Homo sapiens; outline: as §1
[4] = species: Homo sapiens; experiment: Ability to inhibit the release of tumor necrosis factor alpha (TNF-alpha) from whole blood; assay type: functional
Outline: (§2)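 Human whole blood preincubated 15 min (37 °C, 5% CO2) with compounds in Cremophor EL/ethanol 70:30 (1% final), then stimulated 4 h with 1µg/mL LPS (E. coli 026:B6). Reaction stopped on ice, samples centrifuged, supernatant IL-1β and TNF-α measured by ELISA. IC50 read from semilog plot of % reduction vs control over 10^-4–10^-8 M; at least duplicate.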

[5] = species: Homo sapiens; experiment: Ability to inhibit the release of interleukin-1-beta (IL-1 beta) from whole blood; assay type: functional; outline: as §2

Chain of Mitogen-activated protein kinase 14 (Q16539 whole entry): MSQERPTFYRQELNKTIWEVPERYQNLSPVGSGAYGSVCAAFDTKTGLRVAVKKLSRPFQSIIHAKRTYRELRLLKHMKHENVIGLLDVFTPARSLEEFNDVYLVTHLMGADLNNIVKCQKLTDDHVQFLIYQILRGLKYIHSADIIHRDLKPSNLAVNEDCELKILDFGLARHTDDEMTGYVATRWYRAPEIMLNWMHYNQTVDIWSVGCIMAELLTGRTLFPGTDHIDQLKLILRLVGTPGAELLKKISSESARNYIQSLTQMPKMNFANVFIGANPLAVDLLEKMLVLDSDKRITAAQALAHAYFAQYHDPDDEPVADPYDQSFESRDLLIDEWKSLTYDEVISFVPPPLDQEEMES

Structure (SMILES) | IC50 [1] [µM] | IC50 [2] [µM] | IC50 [3] [µM] | IC50 [4] [µM] | IC50 [5] [µM]
C[S+]([O-])c1ccc(CSc2nc(-c3ccc(F)cc3)c(-c3ccncc3)[nH]2)cc1 (configuration not stated) | 4 | 1.1 | 0.38 | 20.3 | 2.78
CSc1nc(-c2ccncc2)c(-c2ccc(F)cc2)[nH]1 | 0.63 | 0.9 | 0.044 | 4.2 | 1.2
CS(=O)(=O)c1ccc(CSc2nc(-c3ccc(Cl)cc3)c(-c3ccncc3)[nH]2)cc1 |  | 6.1 | 0.32 |  | 
CSc1ccc(CSc2nc(-c3ccc(Br)cc3)c(-c3ccncc3)[nH]2)cc1 |  | 12.9 | 2.4 |  | 
C[S+]([O-])c1cc(Cl)cc(CSc2nc(-c3ccc(F)cc3)c(-c3ccncc3)[nH]2)c1O (configuration not stated) |  | 28 | 4.4 |  | 
C[S+]([O-])c1ccc(CSc2nc(-c3ccc(F)cc3)c(-c3cccnc3)[nH]2)cc1 (configuration not stated) |  | > 100 | 98 |  | 
C[S+]([O-])c1ccc(O)c(CSc2nc(-c3ccc(F)cc3)c(-c3ccncc3)[nH]2)c1 (configuration not stated) |  | 5.8 | 1 | 103 | 13
CSc1ccc(CSc2nc(-c3ccc(Cl)cc3)c(-c3ccncc3)[nH]2)cc1 |  | 14 | 2.2 |  | 
Fc1ccc(-c2[nH]c(SCc3ccccc3)nc2-c2ccncc2)cc1 | 35 | 3.5 | 0.3 |  | 
C[S+]([O-])c1cc(CSc2nc(-c3ccncc3)c(-c3ccc(F)cc3)[nH]2)ccc1O (configuration not stated) | 3.4 | 5 | 2.3 | 9 | 12.1
CSc1cc(CSc2nc(-c3ccncc3)c(-c3ccc(F)cc3)[nH]2)ccc1O | 3.8 | 1.1 | 0.28 |  | 
CSc1cc(Cl)cc(CSc2nc(-c3ccc(F)cc3)c(-c3ccncc3)[nH]2)c1O |  | 13.3 | 0.64 |  | 
Oc1cccc(CSc2nc(-c3ccc(F)cc3)c(-c3ccncc3)[nH]2)c1 |  | 5.4 | 0.31 |  | 
Oc1ccc(CSc2nc(-c3ccncc3)c(-c3ccc(F)cc3)[nH]2)cc1 | 5.7 | 6.8 | 0.37 |  | 
N#CCSc1nc(-c2ccncc2)c(-c2ccc(F)cc2)[nH]1 |  | 2.3 | < 0.1 |  | 
CS(=O)(=O)c1ccc(CSc2nc(-c3ccccc3)c(-c3ccncc3)[nH]2)cc1 |  | 8 | 1.7 |  | 
C[S+]([O-])c1cccc(CSc2nc(-c3ccncc3)c(-c3ccc(F)cc3)[nH]2)c1 (configuration not stated) | 2.1 | 23.5 | 1 | 33.5 | 4.1
C[S+]([O-])c1ccc(CSc2nc(-c3ccccc3)c(-c3ccncc3)[nH]2)cc1 (configuration not stated) | 12 | 4.3 | 0.84 |  | 
CS(=O)(=O)c1ccc(CSc2nc(-c3ccc(F)cc3)c(-c3ccncc3)[nH]2)cc1 |  | 2.5 | 0.33 | 28.8 | 2.9

Structure (SMILES) | IC50 [1] [µM] | IC50 [2] [µM] | IC50 [3] [µM] | IC50 [4] [µM] | IC50 [5] [µM]
Fc1ccc(-c2[nH]c(SCCc3ccccc3)nc2-c2ccncc2)cc1 |  | 23.5 | 0.64 |  | 
Fc1ccc(-c2[nH]c(SCC3CCCCC3)nc2-c2ccncc2)cc1 |  | 33.8 | 0.24 |  | 
Fc1ccc(-c2[nH]c(SCc3cccc4ccccc34)nc2-c2ccncc2)cc1 |  | 8.8 | 0.82 |  | 
CSc1ccccc1CSc1nc(-c2ccc(F)cc2)c(-c2ccncc2)[nH]1 |  | 18.3 | 6.7 |  | 
CSc1ccc(O)c(CSc2nc(-c3ccc(F)cc3)c(-c3ccncc3)[nH]2)c1 |  | 5.1 | 0.74 |  | 
Fc1ccc(-c2[nH]c(SCCCc3ccccc3)nc2-c2ccncc2)cc1 |  | 16 | 0.47 |  | 
CSc1ccc(CSc2nc(-c3ccc(F)cc3)c(-c3ccncc3)[nH]2)cc1 |  | 4.9 | 0.67 |  | 
Fc1ccc(-c2[nH]c(/C=C/c3ccccc3)nc2-c2ccncc2)cc1 |  | 6.5 | 0.13 |  | 
C[S+]([O-])c1ccc(CCSc2nc(-c3ccncc3)c(-c3ccc(F)cc3)[nH]2)cc1 (configuration not stated) | 1.5 | 7.3 | 0.5 |  | 
CSc1ccc(CSc2nc(-c3ccccc3)c(-c3ccncc3)[nH]2)cc1 |  | 17.1 | 72.5 |  | 
C[S+]([O-])c1ccc(CSc2nc(-c3ccc(Br)cc3)c(-c3ccncc3)[nH]2)cc1 (configuration not stated) | 3.8 | 7.8 | 0.82 |  | 
CSc1cccc(CSc2nc(-c3ccncc3)c(-c3ccc(F)cc3)[nH]2)c1 | 2.3 | 12 | 0.55 |  | 
C[S+]([O-])c1ccc(CSc2nc(-c3ccc(Cl)cc3)c(-c3ccncc3)[nH]2)cc1 (configuration not stated) | 1.4 | 3.1 | 0.32 |  | 
CS(=O)(=O)c1ccc(CSc2nc(-c3ccc(Br)cc3)c(-c3ccncc3)[nH]2)cc1 |  | 7.3 | 0.64 |  | 
C[S+]([O-])c1ccccc1CSc1nc(-c2ccc(F)cc2)c(-c2ccncc2)[nH]1 (configuration not stated) |  | 15 | 0.9 | 47.5 | 4
C[S+]([O-])c1ccc(CCCSc2nc(-c3ccc(F)cc3)c(-c3ccncc3)[nH]2)cc1 (configuration not stated) | 0.75 | 3.6 | 0.18 |  | 
Oc1ccccc1CSc1nc(-c2ccc(F)cc2)c(-c2ccncc2)[nH]1 |  | 24.8 | 0.44 |  | 
Fc1ccc(-c2[nH]c(CCc3ccccc3)nc2-c2ccncc2)cc1 | 0.69 | 5.4 | 0.14 |  | 
